Common to all, as to assay type: functional, cell-based
One assay has as its system HCT-8. Kind of assay: Cytotoxicity against human HCT8 cells after 96 hrs by MTT assay. The note with it: HCT-8, 96 h. The gist of the method:
(§1)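 Cells kept in RPMI 1640 with 10% FBS, L-glutamine, penicillin/streptomycin at 37 °C, 5% CO2. 1.5 × 10³ cells/well seeded; after 24 h compounds added in DMSO at five final concentrations (0.01-10 […]), triplicate wells, 96 h exposure. MTT (0.5 mg/mL) 4 h at 37 °C, formazan dissolved in DMSO, A570 read. IC50 = 50% OD reduction vs control from dose-response curve.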
(In general: Formazan colour is commonly taken as a measure of viable cells.)

The subject of the next assay is Bel-7402. Kind of assay: Cytotoxicity against human Bel7402 cells after 96 hrs by MTT assay. Particulars: Bel-7402, 96 h. The essentials:
as §1

A further assay relates to BGC-823. Nature of the assay: Cytotoxicity against human BGC823 cells after 96 hrs by MTT assay. The note with it: BGC-823, 96 h. The gist of the method:
as §1

For another assay, the system named is A549. Kind of assay: Cytotoxicity against human A549 cells after 96 hrs by MTT assay. Particulars: A549, 96 h. The gist of the method: as §1
The test system of another assay is A2780. Nature of the assay: Cytotoxicity against human A2780 cells after 96 hrs by MTT assay. Particulars: A2780, 96 h. The gist of the method: as §1

Molecules are shown by their SMILES.

The text below walks through data of ChEMBL document CHEMBL1151417, “Cytotoxic triterpenoid glycosides from the roots of Gordonia chrysandra” (J Nat Prod, 2009).

As a reminder, the IC50 is the concentration that inhibits the measured activity by half.

Consider `C/C=C(/C)C(=O)O[C@H]1[C@H](OC(=O)/C(C)=C\C)[C@]2(CO)[C@H](O)C[C@]3(C)C(=CC[C@@H]4[C@@]5(C)CC[C@H](O[C@@H]6O[C@H](C(=O)O)[C@@H](O)[C@H](O[C@@H]7OC[C@H](O)[C@H](O)[C@H]7O)[C@H]6O)[C@@](C)(CO)[C@@H]5CC[C@]43C)[C@@H]2CC1(C)C` [GORDONOSIDE A], for which the IC50 in the assay on HCT-8 was greater than 10 µM; in the assay with Bel-7402 it was 4.7 µM; in the assay with BGC-823, greater than 10 µM; in the assay with A549, greater than 10 µM; with A2780 it was 5.5 µM.

With `C/C=C(/C)C(=O)O[C@H]1[C@H](OC(=O)/C(C)=C\C)[C@]2(CO)[C@H](OC(C)=O)C[C@]3(C)C(=CC[C@@H]4[C@@]5(C)CC[C@H](O[C@@H]6O[C@H](C(=O)O)[C@@H](O)[C@H](O[C@@H]7OC[C@H](O)[C@H](O)[C@H]7O)[C@H]6O)[C@@](C)(CO)[C@@H]5CC[C@]43C)[C@@H]2CC1(C)C` [GORDONOSIDE B], the IC50 with HCT-8, in the assay with Bel-7402, in the assay with BGC-823, in the assay with A549 and in the assay on A2780 was greater than 10 µM throughout.

Regarding `C/C=C(/C)C(=O)O[C@H]1[C@H](OC(=O)/C(C)=C\C)[C@]2(CO)[C@H](O)C[C@]3(C)C(=CC[C@@H]4[C@@]5(C)CC[C@H](O[C@@H]6O[C@H](C(=O)O)[C@@H](O)[C@H](O[C@@H]7OC[C@H](O)[C@H](O)[C@H]7O)[C@H]6O)C(C)(C)[C@@H]5CC[C@]43C)[C@@H]2CC1(C)C` [GORDONOSIDE C], the IC50 turned out to be 1.2 µM in the assay on HCT-8; 0.7 µM with Bel-7402; 2.5 µM in the assay on BGC-823; 1.8 µM in the assay with A549; 0.4 µM with A2780.

In the case of `C/C=C(/C)C(=O)O[C@H]1[C@H](OC(=O)/C(C)=C\C)[C@]2(CO)[C@H](OC(C)=O)C[C@]3(C)C(=CC[C@@H]4[C@@]5(C)CC[C@H](O[C@@H]6O[C@H](C(=O)O)[C@@H](O)[C@H](O[C@@H]7OC[C@H](O)[C@H](O)[C@H]7O)[C@H]6O)C(C)(C)[C@@H]5CC[C@]43C)[C@@H]2CC1(C)C` [GORDONOSIDE D], the IC50 in the assay with HCT-8, with Bel-7402, in the assay with BGC-823, in the assay with A549 and in the assay with A2780 was greater than 10 µM each time.

For `C/C=C(/C)C(=O)O[C@H]1[C@H](OC(=O)/C(C)=C\C)[C@]2(CO)[C@H](O)C[C@]3(C)C(=CC[C@@H]4[C@@]5(C)CC[C@H](O[C@@H]6O[C@H](C(=O)O)[C@@H](O)[C@H](O[C@@H]7OC[C@H](O)[C@H](O)[C@H]7O)[C@H]6O)[C@@](C)(C=O)[C@@H]5CC[C@]43C)[C@@H]2CC1(C)C` [GORDONOSIDE E], the 50% inhibitory concentration (IC50) is 2.7 µM in the assay on HCT-8; 1.1 µM in the assay on Bel-7402; greater than 10 µM in the assay with BGC-823; greater than 10 µM with A549; 2 µM in the assay with A2780.

For `C/C=C(/C)C(=O)O[C@H]1[C@H](OC(=O)/C(C)=C\C)[C@]2(CO)[C@H](O)C[C@]3(C)C(=CC[C@@H]4[C@@]5(C)CC[C@H](O[C@@H]6O[C@H](C(=O)O)[C@@H](O)[C@H](O[C@@H]7OC[C@H](O)[C@H](O)[C@H]7O)[C@H]6O)[C@@](C)(C(=O)OC)[C@@H]5CC[C@]43C)[C@@H]2CC1(C)C` [GORDONOSIDE F], the 50% inhibitory concentration (IC50) in the assay on HCT-8 was greater than 10 µM; with Bel-7402, 1.3 µM; with BGC-823, greater than 10 µM; in the assay on A549 it was greater than 10 µM; with A2780 it was 2 µM.

Consider `C/C=C(/C)C(=O)O[C@H]1[C@H](OC(=O)/C(C)=C\C)[C@]2(CO)[C@H](O)[C@H](O)[C@]3(C)C(=CC[C@@H]4[C@@]5(C)CC[C@H](O[C@@H]6O[C@H](C(=O)O)[C@@H](O)[C@H](O[C@@H]7OC[C@H](O)[C@H](O)[C@H]7O)[C@H]6O)[C@@](C)(C(=O)OC)[C@@H]5CC[C@]43C)[C@@H]2CC1(C)C` [GORDONOSIDE G], for which the IC50 in the assay with HCT-8, in the assay on Bel-7402, in the assay with BGC-823, in the assay with A549 and with A2780 was greater than 10 µM each time.

As to `CC(=O)O[C@H]1C(=O)[C@@]2(C)[C@H]([C@H](OC(=O)c3ccccc3)[C@]3(O)C[C@H](OC(=O)[C@H](O)[C@@H](NC(=O)c4ccccc4)c4ccccc4)C(C)=C1C3(C)C)[C@]1(OC(C)=O)CO[C@@H]1C[C@@H]2O` [PACLITAXEL], the IC50 in the assay on HCT-8 came to 3.6 µM; with Bel-7402, 6.3 µM; in the assay with BGC-823, 0.04 µM; in the assay on A549 it was 0.001 µM; with A2780, 0.9 µM.
